Reference: ChEMBL document CHEMBL4351001, “2-Aminoimidazole-based antagonists of the 5-HT6 receptor - A new concept in aminergic GPCR ligand design” (Eur J Med Chem, 2019)

target: 5-hydroxytryptamine receptor 7 (Homo sapiens, UniProt P34969); assay: Displacement of [3H]-5-CT from human 5HT7 receptor expressed in HEK293 cells measured after 1 hr by liquid scintillation counter method; assay type: cell-based; conditions: read-out: Ki
Sequence (P34969 whole entry): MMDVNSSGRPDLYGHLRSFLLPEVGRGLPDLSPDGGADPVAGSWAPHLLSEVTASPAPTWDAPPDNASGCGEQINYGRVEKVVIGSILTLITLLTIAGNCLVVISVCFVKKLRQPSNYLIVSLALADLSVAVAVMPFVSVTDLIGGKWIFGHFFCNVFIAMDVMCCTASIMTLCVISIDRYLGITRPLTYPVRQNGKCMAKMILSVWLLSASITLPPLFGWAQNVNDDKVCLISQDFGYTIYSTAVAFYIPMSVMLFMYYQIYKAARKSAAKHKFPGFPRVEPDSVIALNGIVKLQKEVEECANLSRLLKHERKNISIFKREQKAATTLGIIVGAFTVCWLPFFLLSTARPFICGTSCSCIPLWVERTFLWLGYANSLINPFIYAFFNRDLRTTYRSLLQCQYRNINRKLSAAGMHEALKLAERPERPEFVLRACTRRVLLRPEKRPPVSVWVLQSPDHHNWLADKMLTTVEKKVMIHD

| Compound | Ki |
| --- | --- |
| O=S(=O)(c1ccccc1)n1cc(-c2c[n+]3cccnc3[nH]2)c2ccccc21.[Br-] | > 10000 nM |
| Cc1nc(N)[nH]c1-c1ccc2ccn(S(=O)(=O)c3ccccc3)c2c1.Cl | 776 nM |

target: 5-hydroxytryptamine receptor 2B (Homo sapiens) (UniProt P41595); assay: Displacement of [3H] mesulergine from human recombinant 5HT2B receptor at 10^-6 M measured after 60 mins by scintillation counting method relative to control; conditions: not given
Sequence (P41595 whole entry): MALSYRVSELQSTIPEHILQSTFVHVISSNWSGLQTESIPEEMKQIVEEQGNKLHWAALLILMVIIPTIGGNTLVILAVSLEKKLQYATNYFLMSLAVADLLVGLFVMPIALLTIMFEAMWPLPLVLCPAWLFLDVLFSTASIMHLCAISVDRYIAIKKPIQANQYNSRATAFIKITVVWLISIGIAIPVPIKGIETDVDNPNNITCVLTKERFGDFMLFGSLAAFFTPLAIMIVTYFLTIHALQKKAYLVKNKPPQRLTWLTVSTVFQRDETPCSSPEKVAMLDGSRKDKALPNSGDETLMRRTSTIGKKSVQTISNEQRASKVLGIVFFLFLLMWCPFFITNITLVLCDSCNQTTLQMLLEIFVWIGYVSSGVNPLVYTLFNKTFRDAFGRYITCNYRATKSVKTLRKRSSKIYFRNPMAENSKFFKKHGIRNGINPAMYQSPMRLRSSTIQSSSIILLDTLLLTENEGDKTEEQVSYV

| Compound | inhibition |
| --- | --- |
| COc1ccc2c(c1)c(-c1cnc(N)[nH]1)cn2S(=O)(=O)c1ccccc1 | 1.7% |
| Cc1nc(N)[nH]c1-c1cn(S(=O)(=O)c2ccccc2)c2ccccc12 | 4.5% |

tested on: not listed separately; assay: Stability of compound in rat liver microsomes; assay type: ADME, Microsome; conditions: not given
Outline: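 Incubation in triplicate with rat liver microsomes at 37°C with NADP, G6P, G6P dehydrogenase and MgCl2. Verapamil and donepezil served as microsomal activity standards.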

| Compound | Stability |
| --- | --- |
| O=S(=O)(c1ccccc1)n1cc(-c2c[n+]3cccnc3[nH]2)c2ccccc21.[Br-] | Unstable |
| Cc1nc(N)[nH]c1-c1ccc2ccn(S(=O)(=O)c3ccccc3)c2c1.Cl | Unstable |

target: Histamine H1 receptor (Homo sapiens) (UniProt P35367); assay: Displacement of [3H] pyrilamine from human recombinant H1 histamine receptor at 10^-6 M measured after 60 mins by scintillation counting method relative to control; conditions: not given
Sequence (P35367 whole entry): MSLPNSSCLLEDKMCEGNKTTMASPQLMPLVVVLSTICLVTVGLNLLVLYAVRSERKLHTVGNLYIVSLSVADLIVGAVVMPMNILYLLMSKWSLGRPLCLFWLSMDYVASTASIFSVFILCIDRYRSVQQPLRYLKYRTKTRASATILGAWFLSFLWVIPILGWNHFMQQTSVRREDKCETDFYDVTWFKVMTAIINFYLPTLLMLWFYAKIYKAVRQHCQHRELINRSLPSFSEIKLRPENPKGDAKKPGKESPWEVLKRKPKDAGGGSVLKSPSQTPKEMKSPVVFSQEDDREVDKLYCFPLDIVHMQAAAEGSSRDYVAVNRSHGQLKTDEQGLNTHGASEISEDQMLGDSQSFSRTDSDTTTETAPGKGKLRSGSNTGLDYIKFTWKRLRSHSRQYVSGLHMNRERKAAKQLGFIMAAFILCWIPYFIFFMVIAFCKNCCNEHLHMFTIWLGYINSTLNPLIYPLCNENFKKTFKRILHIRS

| Compound | inhibition |
| --- | --- |
| CC(=O)Nc1nc(C)c(-c2cn(S(=O)(=O)c3ccccc3)c3ccccc23)[nH]1 | -5.9% |
| CC(=O)Nc1nc(C)c(-c2ccc3ccn(S(=O)(=O)c4ccccc4)c3c2)[nH]1 | -1.9% |

target: 5-hydroxytryptamine receptor 2A (Homo sapiens, UniProt P28223); assay: Displacement of [3H]ketanserin from human 5HT2A receptor expressed in CHOK1 cells incubated for 1 hr by liquid scintillation counter method; assay type: cell-based; conditions: read-out: Ki
Sequence (P28223 whole entry): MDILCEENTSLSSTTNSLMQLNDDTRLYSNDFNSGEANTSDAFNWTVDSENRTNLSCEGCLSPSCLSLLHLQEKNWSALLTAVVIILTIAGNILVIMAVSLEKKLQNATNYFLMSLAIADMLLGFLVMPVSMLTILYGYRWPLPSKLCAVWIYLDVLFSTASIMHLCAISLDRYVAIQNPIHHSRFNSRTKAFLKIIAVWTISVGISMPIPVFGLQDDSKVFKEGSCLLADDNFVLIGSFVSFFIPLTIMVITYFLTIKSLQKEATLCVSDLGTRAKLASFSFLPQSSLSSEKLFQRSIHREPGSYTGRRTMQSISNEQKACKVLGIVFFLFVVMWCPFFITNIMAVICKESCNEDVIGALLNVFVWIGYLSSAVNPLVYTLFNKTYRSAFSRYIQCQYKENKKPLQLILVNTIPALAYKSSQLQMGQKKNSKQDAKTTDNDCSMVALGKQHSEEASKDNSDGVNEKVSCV

| Compound | Ki |
| --- | --- |
| COc1ccc2c(c1)c(-c1cnc(N)[nH]1)cn2S(=O)(=O)c1ccccc1 | 794 nM |
| O=S(=O)(c1ccccc1)n1cc(-c2c[n+]3cccnc3[nH]2)c2ccccc21.[Br-] | > 10000 nM |
| Cc1nc(N)[nH]c1-c1ccc2ccn(S(=O)(=O)c3ccccc3)c2c1.Cl | 1170 nM |
| CC(=O)Nc1nc(C)c(-c2ccc3ccn(S(=O)(=O)c4ccccc4)c3c2)[nH]1 | > 10000 nM |
| Cc1nc(N)[nH]c1-c1cn(S(=O)(=O)c2ccccc2)c2ccccc12 | 100 nM |

tested on: not listed separately; assay: in vitro; conditions: rat, microsomes

| Compound | microsomal CLint |
| --- | --- |
| O=S(=O)(c1ccccc1)n1cc(-c2c[n+]3cccnc3[nH]2)c2ccccc21.[Br-] | 230 µL/min/mg |
| Cc1nc(N)[nH]c1-c1ccc2ccn(S(=O)(=O)c3ccccc3)c2c1.Cl | 104 µL/min/mg |

target: T1, Alpha-1A adrenergic receptor (Rattus norvegicus) (UniProt P43140); assay: Displacement of [3H] prazosin from rat alpha 1A adrenergic receptor at 10^-6 M measured after 60 mins by scintillation counter method relative to control; conditions: not given
T1 sequence (whole entry): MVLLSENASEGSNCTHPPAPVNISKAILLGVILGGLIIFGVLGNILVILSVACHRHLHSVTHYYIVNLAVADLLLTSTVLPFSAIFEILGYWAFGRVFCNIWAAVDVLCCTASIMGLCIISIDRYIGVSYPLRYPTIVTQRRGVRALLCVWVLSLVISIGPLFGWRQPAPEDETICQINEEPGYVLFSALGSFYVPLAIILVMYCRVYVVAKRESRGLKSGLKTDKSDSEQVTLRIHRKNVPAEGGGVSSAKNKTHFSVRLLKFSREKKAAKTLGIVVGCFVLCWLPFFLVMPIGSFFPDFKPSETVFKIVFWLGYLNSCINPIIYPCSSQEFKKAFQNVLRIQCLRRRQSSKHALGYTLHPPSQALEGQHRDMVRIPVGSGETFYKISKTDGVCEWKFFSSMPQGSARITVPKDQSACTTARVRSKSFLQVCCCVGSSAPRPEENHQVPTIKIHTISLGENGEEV

| Compound | inhibition |
| --- | --- |
| CC(=O)Nc1nc(C)c(-c2cn(S(=O)(=O)c3ccccc3)c3ccccc23)[nH]1 | -1.5% |
| COc1ccc2c(c1)c(-c1cnc(N)[nH]1)cn2S(=O)(=O)c1ccccc1 | 33.1% |
| CC(=O)Nc1nc(C)c(-c2ccc3ccn(S(=O)(=O)c4ccccc4)c3c2)[nH]1 | -4.2% |
| Cc1nc(N)[nH]c1-c1cn(S(=O)(=O)c2ccccc2)c2ccccc12 | 12.2% |

target: D(2) dopamine receptor (Homo sapiens, UniProt P14416); assay: Displacement of [3H]-methylspiperone from human D2 long receptor expressed in HEK293 cells measured after 1 hr by liquid scintillation counter method; assay type: cell-based; conditions: not given
Sequence (P14416 whole entry): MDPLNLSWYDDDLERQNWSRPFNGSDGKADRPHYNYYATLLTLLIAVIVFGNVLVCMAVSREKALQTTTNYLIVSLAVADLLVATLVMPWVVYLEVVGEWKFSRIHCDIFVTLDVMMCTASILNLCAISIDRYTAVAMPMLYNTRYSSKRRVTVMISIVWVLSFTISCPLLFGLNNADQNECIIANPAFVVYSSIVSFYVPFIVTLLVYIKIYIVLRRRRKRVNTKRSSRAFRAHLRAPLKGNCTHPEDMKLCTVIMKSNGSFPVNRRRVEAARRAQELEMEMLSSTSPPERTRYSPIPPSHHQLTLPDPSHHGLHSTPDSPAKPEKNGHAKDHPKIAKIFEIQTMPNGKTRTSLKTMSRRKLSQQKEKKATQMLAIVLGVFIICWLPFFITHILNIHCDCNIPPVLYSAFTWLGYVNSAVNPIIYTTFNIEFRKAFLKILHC
Outline: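 HEK293 membranes stably expressing human D2L receptor, incubated 1 h at 37°C, then filtered and retained radioactivity counted; (+)-butaclamol 1 μM defines nonspecific binding. Tested in triplicate at 7–8 concentrations (10⁻¹¹–10⁻⁴ M); Ki via Cheng-Prusoff, averaged over at least two independent experiments.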

| Compound | Ki |
| --- | --- |
| Cc1nc(N)[nH]c1-c1ccc2ccn(S(=O)(=O)c3ccccc3)c2c1.Cl | 708 nM |

target: T2, Muscarinic acetylcholine receptor M5 (Homo sapiens) (UniProt P08912); assay: Displacement of [3H]4-DAMP from human recombinant muscarinic M5 receptor at 10^-6 M measured after 60 mins by scintillation counter method relative to control; conditions: not given
T2 sequence (whole entry): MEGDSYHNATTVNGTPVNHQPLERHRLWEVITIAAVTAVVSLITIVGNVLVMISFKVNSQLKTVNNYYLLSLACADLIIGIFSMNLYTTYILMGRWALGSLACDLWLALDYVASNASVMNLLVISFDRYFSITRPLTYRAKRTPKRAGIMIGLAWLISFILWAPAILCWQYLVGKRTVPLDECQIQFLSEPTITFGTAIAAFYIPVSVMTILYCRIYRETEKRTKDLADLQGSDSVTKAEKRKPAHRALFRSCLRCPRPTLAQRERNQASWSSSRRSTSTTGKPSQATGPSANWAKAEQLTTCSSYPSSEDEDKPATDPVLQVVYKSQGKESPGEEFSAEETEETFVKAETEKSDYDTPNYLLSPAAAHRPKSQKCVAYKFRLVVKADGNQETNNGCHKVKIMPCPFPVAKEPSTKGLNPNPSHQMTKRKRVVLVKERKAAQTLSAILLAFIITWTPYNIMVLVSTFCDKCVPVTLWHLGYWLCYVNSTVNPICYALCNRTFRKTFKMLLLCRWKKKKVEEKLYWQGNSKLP

| Compound | inhibition |
| --- | --- |
| COc1ccc2c(c1)c(-c1cnc(N)[nH]1)cn2S(=O)(=O)c1ccccc1 | 5.6% |
| Cc1nc(N)[nH]c1-c1cn(S(=O)(=O)c2ccccc2)c2ccccc12 | 7.6% |

target: T3, 5-hydroxytryptamine receptor 6 (Homo sapiens, UniProt P50406); assay: Antagonist activity at human 5HT6 receptor expressed in HEK293 cells assessed as inhibition of 5-CT induced cAMP production measured after 30 mins by TR-FRET assay; assay type: functional, cell-based; conditions: not given
T3 sequence (P50406 whole entry): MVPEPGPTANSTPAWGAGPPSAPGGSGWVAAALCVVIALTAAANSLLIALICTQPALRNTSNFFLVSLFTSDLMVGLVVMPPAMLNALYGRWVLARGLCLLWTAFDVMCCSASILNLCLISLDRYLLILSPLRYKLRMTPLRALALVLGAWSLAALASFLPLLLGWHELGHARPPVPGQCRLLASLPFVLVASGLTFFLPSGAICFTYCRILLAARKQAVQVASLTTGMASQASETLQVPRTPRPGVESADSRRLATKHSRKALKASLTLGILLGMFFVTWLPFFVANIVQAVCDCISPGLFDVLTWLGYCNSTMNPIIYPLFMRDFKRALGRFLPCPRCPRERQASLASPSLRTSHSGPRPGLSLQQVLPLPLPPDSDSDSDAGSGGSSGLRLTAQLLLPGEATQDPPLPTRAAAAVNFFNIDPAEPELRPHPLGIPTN

| Compound | Kb |
| --- | --- |
| CC(=O)Nc1nc(C)c(-c2cn(S(=O)(=O)c3ccccc3)c3ccccc23)[nH]1 | 1.3 nM |

target: T4, 5-hydroxytryptamine receptor 1A (Homo sapiens, UniProt P08908); assay: Displacement of [3H]-8-OH-DPAT from human 5HT1A receptor expressed in HEK293 cells incubated for 1 hr by liquid scintillation counter method; assay type: cell-based; conditions: read-out: Ki
T4 sequence (P08908 whole entry): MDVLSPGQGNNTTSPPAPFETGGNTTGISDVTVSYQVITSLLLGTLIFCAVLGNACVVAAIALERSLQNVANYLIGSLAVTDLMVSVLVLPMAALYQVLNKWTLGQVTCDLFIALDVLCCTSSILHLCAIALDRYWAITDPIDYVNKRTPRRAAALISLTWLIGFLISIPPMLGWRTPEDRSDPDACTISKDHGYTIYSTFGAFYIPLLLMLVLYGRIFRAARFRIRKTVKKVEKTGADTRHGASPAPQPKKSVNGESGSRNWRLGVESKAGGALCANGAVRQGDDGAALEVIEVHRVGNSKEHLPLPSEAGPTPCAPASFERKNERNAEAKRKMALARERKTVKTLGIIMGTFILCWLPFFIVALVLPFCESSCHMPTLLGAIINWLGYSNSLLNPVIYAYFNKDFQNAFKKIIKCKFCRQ
Outline: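 HEK293 cells stably expressing human 5-HT1AR; membranes in 50 mM Tris–HCl, 0.1 mM EDTA, 4 mM MgCl2, 10 μM pargyline, 0.1% ascorbate; incubated 1 h at room temperature, then filtered. Nonspecific binding defined with 10 μM 5-HT.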

| Compound | Ki |
| --- | --- |
| COc1ccc2c(c1)c(-c1cnc(N)[nH]1)cn2S(=O)(=O)c1ccccc1 | > 10 µM |
| O=S(=O)(c1ccccc1)n1cc(-c2c[n+]3cccnc3[nH]2)c2ccccc21.[Br-] | > 10 µM |
| Cc1nc(N)[nH]c1-c1ccc2ccn(S(=O)(=O)c3ccccc3)c2c1.Cl | > 10 µM |
| Cc1nc(N)[nH]c1-c1cn(S(=O)(=O)c2ccccc2)c2ccccc12 | > 10 µM |

tested on: not listed separately; assay: Solubility of compound in water; assay type: physicochemical; conditions: buffer

| Compound | solubility |
| --- | --- |
| O=S(=O)(c1ccccc1)n1cc(-c2c[n+]3cccnc3[nH]2)c2ccccc21.[Br-] | Soluble |
| Cc1nc(N)[nH]c1-c1ccc2ccn(S(=O)(=O)c3ccccc3)c2c1.Cl | Soluble |

target: T5, Muscarinic acetylcholine receptor M1 (Homo sapiens) (UniProt P11229); assay: Displacement of [3H] pirenzepine from human recombinant muscarinic M1 receptor at 10^-6 M measured after 60 mins by scintillation counter method relative to control; conditions: not given
T5 sequence (whole entry): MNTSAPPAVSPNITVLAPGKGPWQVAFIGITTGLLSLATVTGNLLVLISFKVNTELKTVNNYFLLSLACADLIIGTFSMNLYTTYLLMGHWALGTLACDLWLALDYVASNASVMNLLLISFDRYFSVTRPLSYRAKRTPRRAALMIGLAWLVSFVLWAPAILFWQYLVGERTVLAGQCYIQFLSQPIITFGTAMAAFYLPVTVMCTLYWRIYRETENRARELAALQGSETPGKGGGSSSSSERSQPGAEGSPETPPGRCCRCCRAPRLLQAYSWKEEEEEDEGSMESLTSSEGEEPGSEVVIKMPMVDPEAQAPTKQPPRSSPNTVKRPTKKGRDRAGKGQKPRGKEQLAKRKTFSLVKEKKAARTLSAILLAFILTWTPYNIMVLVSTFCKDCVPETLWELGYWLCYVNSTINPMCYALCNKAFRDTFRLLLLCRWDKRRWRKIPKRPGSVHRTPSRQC

| Compound | inhibition |
| --- | --- |
| COc1ccc2c(c1)c(-c1cnc(N)[nH]1)cn2S(=O)(=O)c1ccccc1 | 6.7% |
| Cc1nc(N)[nH]c1-c1cn(S(=O)(=O)c2ccccc2)c2ccccc12 | 3.8% |

tested on: not listed separately; assay: in vitro; conditions: rat, microsomes; remark: another data set of the same source

| Compound | half-life |
| --- | --- |
| O=S(=O)(c1ccccc1)n1cc(-c2c[n+]3cccnc3[nH]2)c2ccccc21.[Br-] | 6 min |
| Cc1nc(N)[nH]c1-c1ccc2ccn(S(=O)(=O)c3ccccc3)c2c1.Cl | 13 min |

target: T6, 5-hydroxytryptamine receptor 2C (Homo sapiens) (UniProt P28335); assay: Displacement of [3H]mesulergine from human recombinant 5HT2C serotonin receptor at 10^-6M incubated for 120 mins by scintillation counter method relative to control; conditions: not given
T6 sequence (whole entry): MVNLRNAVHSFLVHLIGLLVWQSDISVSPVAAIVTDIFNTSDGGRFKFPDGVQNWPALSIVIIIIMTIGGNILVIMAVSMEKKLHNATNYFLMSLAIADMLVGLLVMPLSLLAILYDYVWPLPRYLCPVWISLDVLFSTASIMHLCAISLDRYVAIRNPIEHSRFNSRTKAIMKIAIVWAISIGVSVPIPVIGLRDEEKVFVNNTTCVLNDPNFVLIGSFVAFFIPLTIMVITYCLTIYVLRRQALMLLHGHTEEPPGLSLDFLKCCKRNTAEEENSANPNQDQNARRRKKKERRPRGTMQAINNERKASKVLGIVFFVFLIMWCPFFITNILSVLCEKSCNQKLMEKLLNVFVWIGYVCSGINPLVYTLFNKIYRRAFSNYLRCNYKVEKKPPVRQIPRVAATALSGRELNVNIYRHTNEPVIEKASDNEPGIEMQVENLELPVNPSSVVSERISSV

| Compound | inhibition |
| --- | --- |
| CC(=O)Nc1nc(C)c(-c2cn(S(=O)(=O)c3ccccc3)c3ccccc23)[nH]1 | 22.4% |
| COc1ccc2c(c1)c(-c1cnc(N)[nH]1)cn2S(=O)(=O)c1ccccc1 | 82% |
| Cc1nc(N)[nH]c1-c1cn(S(=O)(=O)c2ccccc2)c2ccccc12 | 71.6% |

target: T3, 5-hydroxytryptamine receptor 6; assay: Displacement of [3H]LSD from human 5HT6 receptor expressed in HEK293 cells measured after 1 hr by liquid scintillation counter method; assay type: cell-based; conditions: not given

| Compound | Ki |
| --- | --- |
| O=S(=O)(c1ccccc1)n1cc(-c2c[n+]3cccnc3[nH]2)c2ccccc21.[Br-] | 50 nM |
| Cc1nc(N)[nH]c1-c1ccc2ccn(S(=O)(=O)c3ccccc3)c2c1.Cl | 4 nM |

target: 5-hydroxytryptamine receptor 2B (Homo sapiens) (UniProt P41595); assay: Antagonist activity at human recombinant 5HT2B receptor expressed in CHOK1 cells at 10^-6 M measured after 30 mins by HTRF assay relative to control; assay type: cell-based; parameters: scale not given: the % may be the effect or the level left; conditions: not given

| Compound | Activity |
| --- | --- |
| CC(=O)Nc1nc(C)c(-c2cn(S(=O)(=O)c3ccccc3)c3ccccc23)[nH]1 | -1.9% |
